Experimental data: ChEMBL document CHEMBL4265955, “Synthesis and antiproliferative activity of podocarpane and totarane derivatives” (Eur J Med Chem, 2018)
Activity calls are given as the source filed them. No cut-off for these calls is given here.

How the values were obtained:
MCF7 [1] = assay: Antiproliferative activity against human MCF7 cells after 3 days by sulforhodamine B assay; assay type: functional, cell-based; conditions: MCF7, 72 h
Summary of the method: (§1)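 Cells grown in DMEM with 10% heat-inactivated FBS, penicillin-streptomycin and 2 mM L-glutamine at 37°C, 5% CO2. Seeded at 5 x 10^3 cells/cm², exposed 24 h later to increasing compound concentrations for 3 days. Fixed with cold 10% TCA, stained with 0.4% SRB, dye solubilized in 10 mM Tris pH 10.5, OD read at 492 nm. IC50 taken by linear interpolation of semilog dose-response curve; seven biological replicates, mean ± SEM.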

A549 [2] = assay: Antiproliferative activity against human A549 cells after 3 days by sulforhodamine B assay; assay type: functional, cell-based; conditions: A549, 72 h; summary of the method: as §1
T84 [3] = assay: Antiproliferative activity against human T84 cells after 3 days by sulforhodamine B assay; assay type: functional, cell-based; conditions: T84, 72 h; summary of the method: as §1
A549 [4] = assay: Cell cycle arrest in human A549 cells assessed as reduction in accumulation at G1 phase at IC50 after 48 hrs by propidium iodide staining based flow cytometry; assay type: functional
A549 [5] = assay: Cell cycle arrest in human A549 cells assessed as accumulation at sub-G1 phase at IC50 after 48 hrs by propidium iodide staining based flow cytometry (reference value: 2.6%); assay type: functional
A549 [6] = assay: Cell cycle arrest in human A549 cells assessed as reduction in accumulation at G2/M phase at IC50 after 48 hrs by propidium iodide staining based flow cytometry; assay type: functional
[7] = Cytotoxicity against human PBMC assessed as cell viability at 2.5 uM by MTT assay relative to control; assay type: cell-based; conditions: PBMC (peripheral blood mononuclear cells), read-out: Activity
Summary of the method: (§2)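 PBMC isolated from healthy donor blood by Histopaque-1077 density gradient centrifugation. Cultured in RPMI-1640 with 20% FBS, penicillin-streptomycin and 2 mM glutamine at 37°C, 5% CO2. Exposed to increasing compound concentrations; viability of non-adherent cultures measured by MTT at 570 and 595 nm and expressed against untreated control cultures.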

A549 [8] = assay: Induction of apoptosis in human A549 cells assessed as total apoptotic cells at IC50 after 24 hrs by Annexin-V-FITC/propidium iodide staining based flow cytometry (reference value: 13.2%); assay type: functional
A549 [9] = assay: Induction of apoptosis in human A549 cells assessed as viable cells at IC50 after 24 hrs by Annexin-V-FITC/propidium iodide staining based flow cytometry (reference value: 83.6%); assay type: functional
PBMC [10] = assay: Cytotoxicity against human PBMC assessed as reduction in cell viability at 10 uM by MTT assay relative to control; assay type: cell-based; summary of the method: as §2
T84 [11] = assay: Potency index, ratio of 5-fluorouracil IC50 to test compound IC50 for human T84 cells; assay type: functional
[12] = Cytotoxicity against human PBMC assessed as cell viability at 5 uM by MTT assay relative to control; assay type: cell-based; conditions: PBMC (peripheral blood mononuclear cells), read-out: Activity; summary of the method: as §2
[13] = Cytotoxicity against human PBMC assessed as cell viability at 1 uM by MTT assay relative to control; assay type: cell-based; conditions: PBMC (peripheral blood mononuclear cells), read-out: Activity; summary of the method: as §2
A549 [14] = assay: Cell cycle arrest in human A549 cells assessed as accumulation at G0/G1 phase at IC50 after 24 hrs by propidium iodide staining based flow cytometry (reference value: 60.6%); assay type: functional
A549 [15] = assay: Cell cycle arrest in human A549 cells assessed as reduction in accumulation at S phase at IC50 after 48 hrs by propidium iodide staining based flow cytometry; assay type: functional
MCF7 [16] = assay: Potency index, ratio of 5-fluorouracil IC50 to test compound IC50 for human MCF7 cells; assay type: functional
A549 [17] = assay: Cell cycle arrest in human A549 cells assessed as accumulation at G2/M phase at IC50 after 24 hrs by propidium iodide staining based flow cytometry (reference value: 8.8%); assay type: functional
A549 [18] = assay: Potency index, ratio of 5-fluorouracil IC50 to test compound IC50 for human A549 cells; assay type: functional
A549 [19] = assay: Induction of apoptosis in human A549 cells assessed as increase in Bax to Bcl2 ratio at 0.5 to 1 times IC50 after 24 hrs Western blot analysis; assay type: functional, cell-based
Summary of the method: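 A-549 seeded at 4 x 10^4 cells/cm², treated 24 h later at 0x, 0.5x or 1x IC50 for 24 h. Lysed in SDS sample buffer, proteins separated on 12% acrylamide gels and transferred to nitrocellulose. Blocked 1 h in 3% milk/1% BSA/0.5% Tween-20 in PBS. Probed overnight with mouse monoclonal anti-Bax or anti-Bcl-2, then HRP anti-mouse IgG.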

PBMC [20] = assay: Cytotoxicity against human PBMC assessed as reduction in cell viability at 0.5 to 10 uM by MTT assay; assay type: cell-based
Summary of the method: (§3)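 PBMC isolated from healthy donor blood by density gradient centrifugation (Histopaque-1077), cultured in RPMI-1640 with 20% FBS, penicillin-streptomycin and 2 mM glutamine at 37°C, 5% CO2. Cells exposed to increasing compound concentrations for 3 days. Viability read by MTT at 570 and 595 nm and expressed versus untreated control cultures.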

PBMC [21] = assay: Cytotoxicity against human PBMC assessed as reduction in cell viability at 0.5 uM by MTT assay relative to control; assay type: cell-based; summary of the method: as §3

| SMILES | IC50 (MCF7 [1]) [µM] | IC50 (A549 [2]) [µM] | IC50 (T84 [3]) [µM] | further results |
| --- | --- | --- | --- | --- |
| COC(=O)[C@@]1(C)CCC[C@]2(C)c3cc(O)cc(C(C)C)c3CC[C@@H]12 | 28.8 | 18.6 | 30.5 | – |
| COC(=O)c1cc2c(cc1OC)[C@@]1(C)CCC[C@](C)(C(=O)OC)[C@@H]1CC2 | > 40 | > 40 | > 40 | – |
| COC(=O)c1cc2c(cc1O)[C@@]1(C)CCC[C@](C)(C(=O)OC)[C@@H]1CC2 | 21.7 | 17.2 | 20.7 | – |
| COC(=O)c1cc(O)cc2c1CC[C@H]1[C@@](C)(C(=O)OC)CCC[C@]21C | > 40 | > 40 | > 40 | – |
| C=C(C)c1cc(O)cc2c1CC[C@H]1[C@@](C)(C(=O)OC)CCC[C@]21C | 26.1 | 23.7 | 30.7 | – |
| COC(=O)[C@@]1(C)CCC[C@]2(C)c3c(O)c(O)cc(C(C)C)c3CC[C@@H]12 | 2.8 | 0.6 | 1 | Activity (A549 [4]): Active; Activity (A549 [5]): 70.1%; Activity (A549 [6]): Active; viability at 2.5 µM [7]: 81.3%; Activity (A549 [8]): 44%; Activity (A549 [9]): 54.2%; Activity (PBMC [10]): 21.5%; Ratio IC50 (T84 [11]): 4; viability at 5 µM [12]: 87.7%; viability at 1 µM [13]: 86.4%; Activity (A549 [14]): 53.7%; Activity (A549 [15]): Active; Ratio IC50 (MCF7 [16]): 4; Activity (A549 [17]): 14.5%; Ratio IC50 (A549 [18]): 4; Activity (A549 [19]): Active |
| CC(=O)c1cc2c(cc1O)[C@@]1(C)CCC[C@](C)(CO)[C@@H]1CC2 | 9.3 | 4.8 | 7.8 | – |
| O=c1[nH]cc(F)c(=O)[nH]1 [FLUOROURACIL] | 7.8 | 7.1 | 3.4 | – |
| COC(=O)[C@@]1(C)CCC[C@]2(C)C3=C(CC[C@@H]12)C(C(C)C)=CC(=O)C3=O | 1.1 | 6.8 | 11.4 | viability at 2.5 µM [7]: 64.7%; Activity (PBMC [20]): Toxic; Activity (PBMC [10]): 43.8%; Activity (PBMC [21]): 25%; viability at 5 µM [12]: 58.3%; viability at 1 µM [13]: 69.2% |
